Reference: ChEMBL document CHEMBL2407048, “Novel synthetic acridine derivatives as potent DNA-binding and apoptosis-inducing antitumor agents” (Bioorg Med Chem, 2013)
Calls of active or inactive are those of the source. The rule behind the calls is not given here.

How the values were obtained:
K562 [1] = test: Cytotoxicity against human K562 cells assessed as growth inhibition after 48 hrs by MTT assay; format: functional, cell-based; conditions: K562, 48 h
Outline: (§1)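 K562 (RPMI-1640) or HepG-2 (DMEM) cells in 10% FBS with penicillin/streptomycin at 37 °C, 5% CO₂. Seeded at 1.5×10^5 cells/mL and treated 48 h at various concentrations. MTT (5 mg/mL) added for 4 h, formazan dissolved in DMSO, absorbance read at 490 nm. IC50 reported.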

DNA [2] = test: Binding affinity to calf thymus DNA by fluorescence spectroscopic analysis; format: nucleic-acid assay; conditions: Bos taurus
Outline: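 Compound at 50 μM final in Tris–HCl buffer pH 7.0 (10 mM Tris, 10 mM NaCl), titrated with ct DNA at 0 to 6 μM final. Emission excited at 420 nm with a xenon arc lamp. Quenching constant Kq derived from a Stern–Volmer plot, F0/F = 1 + Kq[Q].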

[3] = molecular target: T1, DNA topoisomerase 1 (Homo sapiens) (UniProt P11387); test: Inhibition of human recombinant DNA topoisomerase-1 assessed as relaxation of pBR322 DNA at 25 uM after 30 mins by agarose gel electrophoresis
T1 sequence (whole entry): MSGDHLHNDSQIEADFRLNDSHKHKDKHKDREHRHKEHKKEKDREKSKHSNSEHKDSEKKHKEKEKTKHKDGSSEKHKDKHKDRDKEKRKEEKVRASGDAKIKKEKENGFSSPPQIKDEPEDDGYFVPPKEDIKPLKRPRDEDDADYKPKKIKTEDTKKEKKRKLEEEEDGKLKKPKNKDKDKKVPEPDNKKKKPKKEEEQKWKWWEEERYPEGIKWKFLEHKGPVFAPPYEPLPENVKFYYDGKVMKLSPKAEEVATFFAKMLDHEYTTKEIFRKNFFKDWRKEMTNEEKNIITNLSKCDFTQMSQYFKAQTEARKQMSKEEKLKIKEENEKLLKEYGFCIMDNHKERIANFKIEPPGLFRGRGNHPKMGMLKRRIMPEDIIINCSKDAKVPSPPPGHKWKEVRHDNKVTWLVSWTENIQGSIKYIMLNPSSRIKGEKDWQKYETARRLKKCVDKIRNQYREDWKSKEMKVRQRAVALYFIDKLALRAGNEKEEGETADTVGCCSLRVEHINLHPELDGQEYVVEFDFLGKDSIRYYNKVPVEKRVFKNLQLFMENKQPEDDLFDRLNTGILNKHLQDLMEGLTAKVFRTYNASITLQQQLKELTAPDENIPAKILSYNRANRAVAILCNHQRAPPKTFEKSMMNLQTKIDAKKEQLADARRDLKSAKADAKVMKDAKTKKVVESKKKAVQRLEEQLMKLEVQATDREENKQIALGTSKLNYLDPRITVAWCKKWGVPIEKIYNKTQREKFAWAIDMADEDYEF

HepG2 = test: Cytotoxicity against human HepG2 cells assessed as growth inhibition after 48 hrs by MTT assay; format: functional, cell-based; conditions: HepG2, 48 h; outline: as §1
DNA [4] = test: Binding affinity to calf thymus DNA at 40 to 80 uM by CD spectra analysis; format: nucleic-acid assay; conditions: Bos taurus
Outline: (§2)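 CD spectra of ct DNA (40 μM) with compound at 0, 40 or 80 μM, in 10 mM Tris/10 mM NaCl pH 7.0, at room temperature in a 0.1 cm quartz cell. Each spectrum is the average of three scans with the buffer scan subtracted.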

DNA [5] = test: Effect on calf thymus DNA conformation at 40 to 80 uM by CD spectra analysis; format: nucleic-acid assay; conditions: Bos taurus; outline: as §2
K562 [6] = test: Induction of apoptosis in human K562 cells assessed as decrease in BCL-XL level at 2.5 uM after 48 hrs by Western blot analysis; format: functional, cell-based
Outline: (§3)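 K562 cells in 6 cm dishes treated 48 h at several concentrations, then lysed on ice 0.5 h and spun at 20,000g. Protein measured by BCA, run on 15% SDS-PAGE and transferred to PVDF. Membrane blocked in 5% BSA/TBS with Na₃VO₄ and NaF, primary antibody 2 h at room temperature, chemiluminescent detection of cleaved caspase-3/7/9, BAX and BCL-XL.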

K562 [7] = test: Induction of apoptosis in human K562 cells assessed as activation of caspase-9 after 48 hrs by Western blot analysis; format: functional, cell-based; outline: as §3
K562 [8] = test: Induction of apoptosis in human K562 cells assessed as caspase-7 cleavage at 2.5 uM after 48 hrs by Western blot analysis; format: functional, cell-based; outline: as §3
K562 [9] = test: Induction of apoptosis in human K562 cells after 48 hrs by annexin V-FITC/propidium iodide staining-based flow cytometric analysis; format: functional, cell-based
K562 [10] = test: Induction of apoptosis in human K562 cells assessed as early apoptotic cells at 2.5 uM after 48 hrs by annexin V-FITC/propidium iodide staining-based flow cytometric analysis (reference value: 2.1%); format: functional
K562 [11] = test: Induction of apoptosis in human K562 cells assessed as late apoptotic cells at 0.5 uM after 48 hrs by annexin V-FITC/propidium iodide staining-based flow cytometric analysis (reference value: 1.22%); format: functional
DNA [12] = test: Binding affinity to calf thymus DNA after 5 mins by UV-vis absorption spectroscopic analysis; format: nucleic-acid assay; conditions: Bos taurus
Outline: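 ct DNA (purity A260:A280 1.86; concentration per mole phosphate from ε260 6600 M⁻¹ cm⁻¹) titrated into 50 μM compound in 10 mM Tris, 10 mM NaCl, pH 7.0. DNA 0–10 μM. Incubated 5 min, UV-vis absorption recorded in a 1.0 cm quartz cell. Kb taken as the slope-to-intercept ratio of [DNA]/(εa−εf) plotted against [DNA].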

K562 [13] = test: Induction of apoptosis in human K562 cells assessed as early apoptotic cells at 0.5 uM after 48 hrs by annexin V-FITC/propidium iodide staining-based flow cytometric analysis (reference value: 2.1%); format: functional
K562 [14] = test: Induction of apoptosis in human K562 cells assessed as early apoptotic cells at 1 uM after 48 hrs by annexin V-FITC/propidium iodide staining-based flow cytometric analysis (reference value: 2.1%); format: functional
K562 [15] = test: Induction of apoptosis in human K562 cells assessed as late apoptotic cells at 2.5 uM after 48 hrs by annexin V-FITC/propidium iodide staining-based flow cytometric analysis (reference value: 1.22%); format: functional
K562 [16] = test: Induction of apoptosis in human K562 cells assessed as increase in Bax level at 2.5 uM after 48 hrs by Western blot analysis; format: functional, cell-based; outline: as §3
K562 [17] = test: Induction of apoptosis in human K562 cells assessed as late apoptotic cells at 1 uM after 48 hrs by annexin V-FITC/propidium iodide staining-based flow cytometric analysis (reference value: 1.22%); format: functional
K562 [18] = test: Induction of apoptosis in human K562 cells assessed as caspase-3 cleavage at 2.5 uM after 48 hrs by Western blot analysis; format: functional, cell-based; outline: as §3

Row | Kq (DNA [2]) | SMILES | IC50 (K562 [1]) [µM] | IC50 (HepG2) [µM] | also measured
1 | 6.22 ×10⁴ /M | Cc1cccc2c(NCc3ccccc3)c3ccccc3nc12 | 4.86 | 3.64 | inhibition [3]: Active
2 | 3.5 ×10⁵ /M | COc1ccc2nc3ccccc3c(NCc3ccccc3)c2c1 | 0.54 | 0.89 | Activity (DNA [4]): Active; Activity (DNA [5]): inactive; Activity (K562 [6]): Active; Activity (K562 [7]): Dose-dependent effect; Activity (K562 [8]): Active; Activity (K562 [9]): Dose-dependent effect; Activity (K562 [10]): 40.44%; Activity (K562 [11]): 2%; Kb (DNA [12]): 1.42 ×10⁵ /M; Activity (K562 [13]): 7.23%; Activity (K562 [14]): 37.09%; Activity (K562 [15]): 32.71%; inhibition [3]: Active; Activity (K562 [16]): Active; Activity (K562 [17]): 18.42%; Activity (K562 [18]): Active
3 | 1.11 ×10⁵ /M | COc1cc(C)c2nc3cc(Cl)ccc3c(NCc3ccccc3)c2c1 | 3.09 | 6.05 | –
4 | < 1 ×10⁴ /M | c1ccc(COc2c3ccccc3nc3ccccc23)cc1 | > 50 | > 50 | –
5 | 3.71 ×10⁴ /M | c1ccc(CNc2c3ccccc3nc3ccccc23)cc1 | 5.24 | 6.07 | inhibition [3]: Active
6 | 1.33 ×10⁴ /M | Clc1ccc2c(NCc3ccccc3)c3ccccc3nc2c1 | 9.24 | 11.6 | –
7 | – | COc1cc2c(c(OC)c1OC)-c1ccc(OC)c(=O)cc1[C@@H](NC(C)=O)CC2 [COLCHICINE] | – | 1.8 | –
8 | 1.97 ×10⁵ /M | COc1ccc2nc3cc(Cl)ccc3c(NCc3ccccc3)c2c1 | 0.65 | 1.4 | –
9 | < 1 ×10⁴ /M | O=C(Nc1c2ccccc2nc2ccccc12)c1ccccc1 | > 50 | > 50 | –
10 | – | Cc1ccc(NC(=O)c2ccc(CN3CCN(C)CC3)cc2)cc1Nc1nccc(-c2cccnc2)n1 [IMATINIB] | 0.47 | – | –
11 | 1.19 ×10⁵ /M | COc1ccc2nc3cc(Cl)ccc3c(NCCc3ccccc3)c2c1 | 0.65 | 2.19 | –
12 | 1.05 ×10⁵ /M | COc1ccc2nc3cc(Cl)ccc3c(NCCCc3ccccc3)c2c1 | 2.2 | 3.26 | –
